The values that follow come from ChEMBL document CHEMBL1828512, “Potent, metabolically stable benzopyrimido-pyrrolo-oxazine-dione (BPO) CFTR inhibitors for polycystic kidney disease” (J Med Chem, 2011).

SMILES strings stand for the structures. ≈ marks a conversion by molar mass, not a printed value. A value given as a limit tells only on which side of the number the result lay.

The target in data set [1] is Cystic fibrosis transmembrane conductance regulator (Homo sapiens, UniProt P13569). In words: Inhibition of human wild-type CFTR expressed in FRT cells coexpressing YFP-H148Q assessed as inhibition of cAMP agonist-induced iodide influx after 45 mins by fluorescence plate-reader analysis. In kind it is functional, cell-based.
Cystic fibrosis transmembrane conductance regulator, sequence (P13569 whole entry): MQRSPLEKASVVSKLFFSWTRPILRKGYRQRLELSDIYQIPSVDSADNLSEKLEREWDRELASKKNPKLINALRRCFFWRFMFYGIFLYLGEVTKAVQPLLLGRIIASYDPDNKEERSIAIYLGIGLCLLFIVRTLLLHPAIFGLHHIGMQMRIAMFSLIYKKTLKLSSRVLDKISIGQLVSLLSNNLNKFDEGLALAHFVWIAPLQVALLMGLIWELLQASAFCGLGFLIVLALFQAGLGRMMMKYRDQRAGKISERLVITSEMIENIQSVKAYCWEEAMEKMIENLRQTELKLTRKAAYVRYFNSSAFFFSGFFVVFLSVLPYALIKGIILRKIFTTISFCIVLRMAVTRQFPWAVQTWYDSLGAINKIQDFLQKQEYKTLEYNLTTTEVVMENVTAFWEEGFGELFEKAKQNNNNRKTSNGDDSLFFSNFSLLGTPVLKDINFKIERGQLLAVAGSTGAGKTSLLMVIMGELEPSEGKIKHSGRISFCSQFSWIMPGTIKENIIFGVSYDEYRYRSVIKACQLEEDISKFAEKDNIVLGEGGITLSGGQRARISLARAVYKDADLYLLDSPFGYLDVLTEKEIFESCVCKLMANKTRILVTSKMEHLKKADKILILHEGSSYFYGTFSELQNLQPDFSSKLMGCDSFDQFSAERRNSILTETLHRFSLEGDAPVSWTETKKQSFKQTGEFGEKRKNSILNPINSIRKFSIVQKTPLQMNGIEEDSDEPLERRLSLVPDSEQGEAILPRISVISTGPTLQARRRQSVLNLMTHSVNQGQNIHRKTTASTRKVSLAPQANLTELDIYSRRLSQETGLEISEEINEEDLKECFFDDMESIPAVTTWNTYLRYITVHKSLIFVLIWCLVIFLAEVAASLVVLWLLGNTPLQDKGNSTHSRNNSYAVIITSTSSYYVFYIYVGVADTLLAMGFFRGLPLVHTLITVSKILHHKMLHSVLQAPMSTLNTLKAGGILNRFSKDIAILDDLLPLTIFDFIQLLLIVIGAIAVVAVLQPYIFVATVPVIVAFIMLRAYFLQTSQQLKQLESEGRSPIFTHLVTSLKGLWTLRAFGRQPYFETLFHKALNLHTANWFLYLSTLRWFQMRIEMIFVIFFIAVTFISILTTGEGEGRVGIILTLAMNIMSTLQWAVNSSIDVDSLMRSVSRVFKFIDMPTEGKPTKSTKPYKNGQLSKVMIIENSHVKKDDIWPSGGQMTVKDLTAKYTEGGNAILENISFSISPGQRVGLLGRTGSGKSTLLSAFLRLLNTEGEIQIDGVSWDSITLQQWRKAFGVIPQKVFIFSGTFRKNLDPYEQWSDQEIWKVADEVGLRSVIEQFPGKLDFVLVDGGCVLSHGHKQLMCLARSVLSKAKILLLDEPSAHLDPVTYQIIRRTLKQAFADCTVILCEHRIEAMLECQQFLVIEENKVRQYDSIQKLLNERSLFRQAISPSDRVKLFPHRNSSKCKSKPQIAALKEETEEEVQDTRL
A short description of data set [2]: Metabolic stability of the compound in rat liver microsomes assessed as disappearance of compound after 30 mins by LC/MS analysis in presence of NADPH. Type of data set: ADME, Microsome. Conditions: read-out: Drug metabolism; call rule not given here. Put shortly:
(§1)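 Compound at 5 µM was incubated with rat liver microsomes (1 mg protein/mL) in 100 mM potassium phosphate at 37 °C, with 0 or 1 mM NADPH. Samples were chilled, extracted with ethyl acetate, dried and taken up in mobile phase. Analysis was reverse-phase C18 LC/MS on a 5–95% acetonitrile gradient with negative ion detection.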

Data set [3] in a line: Solubility of the compound in aqueous phosphate buffer at pH 7.4. In kind it is physicochemical. Put shortly:
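Solubility was measured in aqueous phosphate buffer at pH 7.4.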

A further data set deals with Kidney. Nature of the data set: Inhibition of 8-Br-cAMP-induced renal cystogenesis in mouse embryonic kidney organ culture model after 5 days by inverted microscopic analysis. Type of data set: functional, tissue-based. The settings on record: 120 h.
In the next data set the test system is Liver microsomes. Nature of the data set: Metabolic stability of the compound in rat liver microsomes assessed as disappearance of compound after 30 mins by LC/MS analysis in absence of NADPH. Type of data set: ADME, Microsome. Conditions: 0.5 h. Put shortly: as §1
On the technique in general: Liver microsomes are a subcellular fraction often used to study metabolism.

A short description of data set [4]: Solubility of the compound in albumin free saline. The settings on record: buffer. Type of data set: physicochemical.

Usually IC50 stands for the point on the concentration scale where inhibition reaches its midpoint. For `Cn1c(=O)c2c(-c3ccccc3)n3c(c2n(C)c1=O)C(c1cc2ccccc2o1)Nc1ccccc1-3` (configuration not stated), the IC50 result in data set [1] is recorded as “Not Active”. By solubility is commonly meant the concentration that dissolves in the medium under given conditions. The low end stands for little dissolved substance, the high end for much dissolved substance. Regarding `Cn1c(=O)c2c(-c3ccccc3)n3c(c2n(C)c1=O)C(c1ccc(Br)o1)Oc1ccc(C(=O)O)cc1-3` (configuration not stated), the metabolised at 0.5 h in data set [2] was less than 5%. The solubility in data set [3] is 17 µM (≈ 9.32 µg/mL). Further, the IC50 in the data set on Kidney came to 100 nM.

`Cc1ccc(C2Nc3ccccc3-n3c(-c4ccccc4)c4c(=O)n(C)c(=O)n(C)c4c32)o1` (configuration not stated): in data set [2], the metabolised at 0.5 h came out at 60%. Besides, the Stability entry with Liver microsomes is recorded as “Stable”. For the same compound, the solubility in data set [4] is less than 2 µM. With `Cn1c(=O)c2c(-c3ccccc3)n3c(c2n(C)c1=O)C(c1ccc(-c2ccccc2)o1)Nc1ccccc1-3` (configuration not stated), the IC50 entry in data set [1] was “Not Active”. The same measure, in the same setting: the same measure for `Cc1ccc(C2c3c4c(c(-c5ccccc5)n3-c3ccccc3N2S(C)(=O)=O)c(=O)n(C)c(=O)n4C)o1` (configuration not stated): “Not Active”; for `Cc1ccc(C2c3c4c(c(-c5ccccc5)n3-c3ccccc3N2C(=O)CCl)c(=O)n(C)c(=O)n4C)o1` (configuration not stated): “Not Active”; for `Cn1c(=O)c2c(-c3ccccc3)n3c(c2n(C)c1=O)C(c1ccc(CO)o1)Nc1ccccc1-3` (configuration not stated): “Not Active”.

`CC(=O)N1c2ccccc2-n2c(-c3ccccc3)c3c(=O)n(C)c(=O)n(C)c3c2C1c1ccc(C)o1` (configuration not stated): in data set [1], the IC50 result was “Not Active”.
